Experimental data of several laboratories.

Compound	target or system	effect on	technique	strain	time	quantity	result
C=CC(=O)NC1CCN(c2ncc3ncnc(Nc4ccc(Oc5ccc6c(c5)ncn6C)c(C)c4)c3n2)CC1	Capan-2	cell growth or viability	–	–	–	EC50	36.1 nM
Cc1[nH]c(C(=O)Nc2ccc(C(=O)NCc3n[nH]c(=O)o3)cc2N2CCNCC2)c(Cl)c1Cl.Cl	Acinetobacter baumannii	microbial growth	broth dilution	ATCC19606	–	MIC	> 32 µg/mL
Cc1nc(N(Cc2ccccc2)c2ccc3c(c2)/C(=C/c2ccccc2)C(=O)N3Cc2ccccc2)c2ccccc2n1 (mixture of isomers)	B16	cell growth or viability	MTT	–	–	IC50	200 nM
Cl.N[C@H]1CCN(c2cc(C(=O)NCC(=O)O)ccc2NC(=O)c2cc(Br)c(Br)[nH]2)C1	Acinetobacter baumannii	microbial growth	broth dilution	ATCC19606	–	MIC	> 32 µg/mL
O=C(O)c1cn(C2CC2)c2cc(N3CCNCC3)c(F)cc2c1=O	Acinetobacter baumannii	microbial growth	broth dilution	ATCC19606	–	MIC	2 µM
O=C(O)c1cn(C2CC2)c2cc(N3CCNCC3)c(F)cc2c1=O	Acinetobacter baumannii	microbial growth	–	ATCC19606	–	MIC	8 µM
NNC(=O)c1ccncc1	Mycobacterium kansasii	microbial growth	broth dilution	DSM44162	7 days	MIC	4 µg/mL
COc1cc2ncnc(Nc3ccc4c(c3)/C(=C/c3ccccc3)C(=O)N4C)c2cc1OC	B16	cell growth or viability	MTT	–	–	IC50	1530 nM
O=C(O)c1cn(C2CC2)c2cc(N3CCNCC3)c(F)cc2c1=O	Mycobacterium kansasii	microbial growth	broth dilution	DSM44162	7 days	MIC	1 µg/mL
Cc1nc(Nc2ccc3c(c2)/C(=C/c2ccccc2)C(=O)N3Cc2ccccc2)c2ccccc2n1	B16	cell growth or viability	MTT	–	–	IC50	15000 nM
